Legend:
[1] = biological target: T1, Proto-oncogene tyrosine-protein kinase Src (Homo sapiens, UniProt P12931); experiment: (§1) Binding affinity for Src protein tyrosine kinase SH2 domain using surface plasmon resonance (SPR) assay
[2] = biological target: T1, Proto-oncogene tyrosine-protein kinase Src; experiment: Binding affinity for Src SH2 domain in scintillation proximity binding assay (SPA)
[3] = biological target: T1, Proto-oncogene tyrosine-protein kinase Src; experiment: Binding affinity towards Src protein tyrosine kinase SH2 domain using scintillation proximity binding assay (SPA)
[4] = biological target: T1, Proto-oncogene tyrosine-protein kinase Src; experiment: Binding affinity towards Src protein tyrosine kinase SH2 domain using surface plasmon resonance (SPR) assay
[5] = biological target: T1, Proto-oncogene tyrosine-protein kinase Src; experiment: Binding affinity for Src SH2 domain in scintillation proximity binding assay (SPA) - inactive
[6] = biological target: T1, Proto-oncogene tyrosine-protein kinase Src; experiment: Binding affinity for Src protein tyrosine kinase SH2 domain using scintillation proximity binding assay (SPA)
[7] = biological target: T1, Proto-oncogene tyrosine-protein kinase Src; experiment: as §1; remark: listed apart in the source
Summary of the method: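 Surface plasmon resonance with human Src SH2 domain (aa 145–251), E. coli-expressed and purified by cation exchange and gel filtration. Ligands compete for binding; IC50 reported.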

[8] = biological target: T1, Proto-oncogene tyrosine-protein kinase Src; experiment: Binding affinity towards Src protein tyrosine kinase SH2 domain protein using scintillation proximity binding assay (SPA)

T1 sequence (P12931 2-536 limits assumed): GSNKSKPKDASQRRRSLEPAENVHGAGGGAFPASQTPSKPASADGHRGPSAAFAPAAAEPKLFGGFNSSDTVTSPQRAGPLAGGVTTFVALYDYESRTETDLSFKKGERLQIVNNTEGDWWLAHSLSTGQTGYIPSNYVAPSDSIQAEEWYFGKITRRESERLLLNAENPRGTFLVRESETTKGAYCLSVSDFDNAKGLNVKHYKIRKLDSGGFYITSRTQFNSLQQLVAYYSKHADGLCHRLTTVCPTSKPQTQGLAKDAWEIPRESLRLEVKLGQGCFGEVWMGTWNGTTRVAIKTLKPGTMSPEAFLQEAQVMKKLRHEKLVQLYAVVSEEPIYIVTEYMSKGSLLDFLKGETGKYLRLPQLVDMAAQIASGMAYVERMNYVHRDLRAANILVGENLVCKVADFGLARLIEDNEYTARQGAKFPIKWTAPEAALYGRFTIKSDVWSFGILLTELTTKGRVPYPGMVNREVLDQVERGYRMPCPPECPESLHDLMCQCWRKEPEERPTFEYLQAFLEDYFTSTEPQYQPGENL

O=Cc1ccccc1OP(=O)(O)O
IC50 [1]: 300 µM
IC50 [2]: 80 µM

O=C(O)C(c1ccccc1)S(=O)(=O)O (stereo not drawn)
IC50 [3]: 192 µM

COC(=O)c1cc(C[C@@H](NC(C)=O)C(=O)N[C@H]2CCCCN(Cc3ccc(-c4ccccc4)cc3)C2=O)ccc1C(C(=O)O)C(=O)O
IC50 [4]: 0.007 µM

Cc1ccc(C(C(=O)O)C(=O)O)c(COC=O)c1
IC50 [3]: 100 µM

O=C(O)CC(CC(=O)O)(c1ccccc1)c1ccccc1
IC50 [5]: Not Active

O=Cc1cccc(OP(=O)(O)O)c1
IC50 [1]: 2100 µM
IC50 [2]: 600 µM

O=S(=O)(O)C(O)c1ccccc1 (stereo not drawn)
IC50 [5]: Not Active

COc1cccc(C=O)c1OP(=O)(O)O
IC50 [6]: 95 µM

Cc1cc(C=O)cc(C)c1OP(=O)(O)O
IC50 [7]: 5000 µM

CCC(C(N)=O)(C(=O)O)c1ccccc1 (stereo not drawn) [PHENYLETHYLMALONAMIDE -]
IC50 [5]: Not Active

O=C(O)C(c1ccc(O)cc1)S(=O)(=O)O (stereo not drawn)
IC50 [8]: 190 µM

Cc1ccc(CC(=O)O)c(C=O)c1
IC50 [2]: 385 µM

O=P(O)(O)Oc1ccccc1 [PHENYL DIHYDROGEN PHOSPHATE]
IC50 [1]: 5000 µM
IC50 [6]: 300 µM

CC[C@H](C)[C@H](NC(=O)[C@H](CCC(=O)O)NC(=O)[C@H](CCC(=O)O)NC(=O)[C@H](Cc1ccc(OP(=O)(O)O)cc1)NC(C)=O)C(N)=O
IC50 [1]: 0.001 µM
IC50 [2]: 0.15 µM

O=C(O)CC(CC(=O)O)c1ccccc1
IC50 [5]: Not Active

COC(=O)c1cc(C[C@H](NC(C)=O)C(=O)N[C@H]2CCCCN(Cc3ccc(-c4ccccc4)cc3)C2=O)ccc1C(C(=O)O)C(=O)O
IC50 [4]: 0.556 µM

O=C(O)CC(C(=O)O)c1ccccc1 (stereo not drawn)
IC50 [5]: Not Active

Cc1cc(C=O)c(OP(=O)(O)O)c(C=O)c1
IC50 [2]: 39 µM

CC(CC(=O)O)(CC(=O)O)c1ccccc1
IC50 [5]: Not Active

Reference: ChEMBL document CHEMBL1135454, “SAR and X-ray. A new approach combining fragment-based screening and rational drug design: application to the discovery of nanomolar inhibitors of Src SH2” (J Med Chem, 2002)
